Reference: ChEMBL document CHEMBL3813669, “Synthesis and in vitro evaluation of hydrazinyl phthalazines against malaria parasite, Plasmodium falciparum” (Bioorg Med Chem Lett, 2016)
The source made the active and inactive calls. The rule behind the calls is not given here.

Tests used:
Plasmodium falciparum [1] = assay: Antiplasmodial activity against Plasmodium falciparum 3D7 trophozoite stage infected in human RBCs assessed as reduction in parasitemia at 1 to 100 uM after 48 hrs by Hoechst-3342 staining based flow cytometric analysis; type: functional, organism-based
Method in brief: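 3D7 parasites at trophozoite stage (~30 hpi) were exposed to 1, 20 and 100 μM compound, with DMSO-treated negative control. Parasitemia was read by flow cytometry after 48 h.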

Plasmodium falciparum [2] = assay: Antiplasmodial activity against Plasmodium falciparum 3D7 infected in human RBCs assessed as inhibition of schizont to ring stage transition at 2 and 4 times IC50 measured after 12 hrs by flow cytometric analysis; type: functional, organism-based
Method in brief: (§1)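 Synchronised 3D7 cultures received compound at ring (2-4 h), trophozoite (24-26 h) or schizont (36-38 h) stage. Dosing was 4×, 2×, 1× and 0.25× the IC50 estimated from the 3D7 dose-response. Samples were harvested about 12 h later, and stage progression and morphology were monitored by flow cytometry and microscopy.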

[3] = Selectivity index, ratio of IC50 for MDCK cells to IC50 for Plasmodium falciparum 3D7
Method in brief: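 Ratio computed as […]. The 3D7 IC50 came from trophozoite-stage parasites (~24-26 hpi) incubated 48 h with 1.6-100 μM compound, with DMSO and chloroquine controls. The MDCK IC50 came from the MTT assay tested up to 200 μM.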

Plasmodium falciparum [4] = assay: Antiplasmodial activity against Plasmodium falciparum 3D7 trophozoite stage infected in human RBCs assessed as reduction in parasitemia after 48 hrs by Hoechst-3342 staining based flow cytometric analysis; type: functional, organism-based; details: 3D7, 48 h
Method in brief: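 Trophozoite-stage 3D7 parasites (~24–26 hpi) were exposed to 1.6 μM to 100 μM compound for 48 h, with DMSO-treated parasites as negative control and chloroquine as positive control. Parasitemia was read by flow cytometry, and IC50 was estimated from the concentration series.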

Plasmodium falciparum [5] = assay: Antiplasmodial activity against Plasmodium falciparum 3D7 infected in human RBCs assessed as inhibition of trophozoite to schizont stage transition at 2 and 4 times IC50 measured after 12 hrs by flow cytometric analysis; type: functional, organism-based; method in brief: as §1
MDCK = assay: Cytotoxicity against MDCK cells assessed as cell viability measured after overnight incubation by MTT assay; type: cell-based; details: Canis lupus familiaris
Method in brief: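 MDCK cells were tested by MTT viability assay at compound concentrations up to 200 μM, alongside controls.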

Plasmodium falciparum [6] = assay: Antiplasmodial activity against Plasmodium falciparum 3D7 infected in human RBCs assessed as inhibition of ring to trophozoite stage transition at 4 times IC50 measured after 12 hrs by flow cytometric analysis; type: functional, organism-based; method in brief: as §1
Plasmodium falciparum [7] = assay: Antiplasmodial activity against chloroquine-resistant Plasmodium falciparum K1 infected in human RBCs assessed as reduction in parasitemia after 48 hrs by Hoechst-3342 staining based flow cytometric analysis; type: functional, organism-based; details: K1, 48 h
Method in brief: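 The K1 strain was screened across a 0–100 μM compound range alongside 3D7, and IC50 values were derived from parasitemia. Giemsa-stained smears from representative experiments were also examined by microscopy for parasite phenotype.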

Plasmodium falciparum [8] = assay: Antiplasmodial activity against Plasmodium falciparum 3D7 infected in human RBCs assessed as inhibition of merozoite maturation at schizont stage at IC50 by Giemsa-staining based microscopic analysis; type: functional, organism-based
Plasmodium falciparum [9] = assay: Antiplasmodial activity against Plasmodium falciparum 3D7 infected in human RBCs assessed as inhibition of ring to trophozoite stage transition at 0.25 to 4 times IC50 measured after 12 hrs by flow cytometric analysis; type: functional, organism-based; method in brief: as §1
Plasmodium falciparum [10] = assay: Antiplasmodial activity against Plasmodium falciparum 3D7 infected in human RBCs assessed as inhibition of trophozoite to schizont stage transition at 0.25 to 4 times IC50 measured after 12 hrs by flow cytometric analysis; type: functional, organism-based; method in brief: as §1
Plasmodium falciparum [11] = assay: Antiplasmodial activity against Plasmodium falciparum 3D7 infected in human RBCs assessed as inhibition of schizont to ring stage transition at 1 to 4 times IC50 measured after 12 hrs by flow cytometric analysis; type: functional, organism-based; method in brief: as §1
Plasmodium falciparum [12] = assay: Antiplasmodial activity against Plasmodium falciparum 3D7 infected in human RBCs assessed as inhibition of schizont to ring stage transition at 4 times IC50 measured after 12 hrs by flow cytometric analysis; type: functional, organism-based; method in brief: as §1

Structure (SMILES)	inhibition (Plasmodium falciparum [1])	inhibition (Plasmodium falciparum [2])	Ratio IC50 [3]	IC50 (Plasmodium falciparum [4])	IC50 (MDCK)	IC50 (Plasmodium falciparum [7])	inhibition (Plasmodium falciparum [9])	inhibition (Plasmodium falciparum [10])	also measured
O=c1cc(/C=N/Nc2nncc3ccccc23)oc2ccccc12	Active								
C(=N\Nc1nncc2ccccc12)/c1ccc2c(c1)CCO2	Active								
CS(=O)(=O)c1ccc(/C=N/Nc2nncc3ccccc23)cc1	Active								
Cc1[nH]c2ccccc2c1/C=N/Nc1nncc2ccccc12		Active	16.42	12.2 µM	> 200 µM	5.98 µM			inhibition (Plasmodium falciparum [5]): Active; inhibition (Plasmodium falciparum [6]): Active
Oc1ccc(Cl)cc1/C=N\Nc1nncc2ccccc12		Active	60.75	1.65 µM	> 100 µM	1.69 µM	inactive	inactive	inhibition (Plasmodium falciparum [8]): Active
Cn1ccnc1/C=N/Nc1nncc2ccccc12			57.22	3.5 µM	> 200 µM	2.23 µM	inactive	inactive	inhibition (Plasmodium falciparum [11]): Active; inhibition (Plasmodium falciparum [8]): Active
C(=N\Nc1nncc2ccccc12)/C1CC1	Active								
C(=N\Nc1nncc2ccccc12)/c1c[nH]c2ccccc12			14.56	13.7 µM	> 200 µM	6.66 µM	inactive	inactive	inhibition (Plasmodium falciparum [12]): Active
Cc1cc(/C=N/Nc2nncc3ccccc23)c([N+](=O)[O-])cc1C	Active								
C(=N\Nc1nncc2ccccc12)/c1c(-c2ccccc2)[nH]c2ccccc12		Active	57.31	3.49 µM	> 200 µM	2.43 µM	inactive		inhibition (Plasmodium falciparum [5]): Active
